# In ChEMBL document CHEMBL2203279, “Synthesis and pharmacokinetic profile of rhein- boswellic acid conjugate” (Bioorg Med Chem Lett, 2012):
# Tests used:
# Blood [1] = experiment: Drug uptake in po dosed Wistar rat blood at 5 hrs; type: ADME, organism-based; settings: in vivo
# Outline: (§1)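 Overnight-fasted Wistar rats (water allowed) given prodrug 2.5 mg in 0.5 mL saline orally. Blood taken by retro-orbital puncture at intervals over up to 8 h, processed by methanol protein precipitation and centrifugation, and analysed by RP-HPLC for intact prodrug, rhein and boswellic acid, expressed as percent of administered dose.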
# [2] = Prodrug conversion in phosphate buffer assessed as half life of hydrolysis at pH 7.4; type: physicochemical
# Outline: (§2)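 Prodrug (10 mg) incubated in aqueous buffer (HCl pH 1.2 or phosphate pH 7.4) at 37 ± 0.5 °C, stirred at 100 rpm; aliquots withdrawn with medium replacement at intervals up to 7 h. Residual prodrug and released rhein/boswellic acid quantified by RP-HPLC at 211 nm. First-order rate constant from slope of log residual prodrug vs time; triplicate, mean taken.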
# [3] = n-Octanol-phosphate buffer partition coefficient, log P of the compound at pH 7.4; type: physicochemical
# Outline: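 Partition coefficient measured between n-octanol and phosphate buffer pH 7.4, with concentrations read by UV–visible spectrophotometry.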
# [4] = Drug excretion in po dosed Wistar rat urine assessed as rhein up to 24 hrs; type: ADME, organism-based; settings: in vivo
# Outline: (§3)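 Wistar rats given prodrug 2.5 mg in 0.5 mL saline orally after overnight fast; urine and feces collected from metabolic cages at intervals over 24 h and pooled. Urine diluted 10-fold and feces 100-fold in phosphate buffer pH 7.4, then analysed by RP-HPLC for intact prodrug, rhein and boswellic acid as percent.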
# Blood [5] = experiment: Drug uptake in po dosed Wistar rat blood at 3 hrs; type: ADME, organism-based; settings: in vivo; outline: as §1
# [6] = Drug excretion in po dosed Wistar rat urine assessed as boswellic acid up to 24 hrs; type: ADME, organism-based; settings: in vivo; outline: as §3
# [7] = Chemical stability of the compound in HCl buffer at pH 1.2; type: physicochemical; outline: as §2
# Blood [8] = experiment: Drug uptake in po dosed Wistar rat blood at 2 hrs; type: ADME, organism-based; settings: in vivo; outline: as §1
# Plasma = experiment: Prodrug conversion in 80% human plasma assessed as half life of hydrolysis; type: ADME, cell-free
# Outline: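 80% human plasma prepared in 0.05 M phosphate buffer pH 7.4; prodrug methanol stock (250 µg/mL) mixed 1:1 with plasma and incubated at 37 ± 0.5 °C over 7 h. At intervals, centrifuged cold, supernatant protein-precipitated with methanol, recentrifuged, filtered and analysed by RP-HPLC for residual prodrug and released rhein/boswellic acid. Rate constant from log residual prodrug vs time; triplicate.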
# Intestine = experiment: Prodrug conversion in rat small intestine homogenate assessed as half life of hydrolysis; type: ADME, tissue-based; settings: tissue homogenate
# Outline: (§4)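 Prodrug solution in buffer (250 µg/mL) added to rat stomach or small intestinal homogenate pre-equilibrated at 37 ± 0.5 °C. Samples taken at intervals, centrifuged, supernatant filtered and analysed by RP-HPLC at 211 nm for residual prodrug and released rhein/boswellic acid. Rate constant from log residual prodrug vs time slope; triplicate, mean rate constant.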
# Blood [9] = experiment: Prodrug conversion in po dosed Wistar rat blood assessed as boswellic acid production from 4 to 7 hrs; type: ADME, organism-based; settings: in vivo; outline: as §1
# Blood [10] = experiment: Drug uptake in po dosed Wistar rat blood at 6 hrs; type: ADME, organism-based; settings: in vivo; outline: as §1
# Blood [11] = experiment: Drug uptake in po dosed Wistar rat blood at 7 hrs; type: ADME, organism-based; settings: in vivo; outline: as §1
# Blood [12] = experiment: Prodrug conversion in po dosed Wistar rat blood assessed as rhein production from 4 to 7 hrs; type: ADME, organism-based; settings: in vivo; outline: as §1
# Stomach = experiment: Metabolic stability in rat stomach homogenate; type: ADME, tissue-based; settings: tissue homogenate; outline: as §4
# [13] = Drug excretion in po dosed Wistar rat feces assessed as rhein up to 24 hrs; type: ADME, organism-based; settings: in vivo; outline: as §3
# [14] = Drug excretion in po dosed Wistar rat urine up to 24 hrs; type: ADME, organism-based; settings: read-out: Drug excretion; outline: as §3
# [15] = Drug excretion in po dosed Wistar rat feces assessed as boswellic acid up to 24 hrs; type: ADME, organism-based; settings: in vivo; outline: as §3
# Blood [16] = experiment: Drug uptake in po dosed Wistar rat blood at 4 hrs; type: ADME, organism-based; settings: in vivo; outline: as §1
# [17] = Drug excretion in po dosed Wistar rat feces up to 24 hrs; type: ADME, organism-based; settings: faeces, read-out: Drug excretion; outline: as §3
Drug uptake (Blood [1]) [%],t1/2 [2] [h],logD [3],Drug excretion [4] [%],Drug uptake (Blood [5]) [%],Drug excretion [6] [%],Stability [7],Drug uptake (Blood [8]) [%],t1/2 (Plasma) [h],t1/2 (Intestine) [h],Drug metabolism (Blood [9]),Drug uptake (Blood [10]) [%],Drug uptake (Blood [11]) [%],Drug metabolism (Blood [12]),Stability (Stomach),Drug excretion [13],dose excreted at 24 h [14] [%],Drug excretion [15] [%],Drug uptake (Blood [16]) [%],dose excreted at 24 h [17] [%],Structure (SMILES)
22,3.205,2.57,7.1,70.43,8.9,Stable,93.6,3.102,2.672,Active,12,3.4,Active,Stable,Not Active,6.2,4.59,34.5,3.1,CC1(C)CC[C@]2(C)CC[C@]3(C)C(=CC[C@@H]4[C@@]5(C)CC[C@@H](O)[C@](C)(C(=O)Oc6cccc7c6C(=O)c6c(OC(=O)[C@@]8(C)[C@H](O)CC[C@@]9(C)[C@H]8CC[C@]8(C)[C@@H]9CC=C9[C@@H]%10CC(C)(C)CC[C@]%10(C)CC[C@]98C)cc(C(=O)O)cc6C7=O)[C@@H]5CC[C@]43C)[C@@H]2C1
–,–,0.24,–,–,–,–,–,–,–,–,–,–,–,–,–,–,–,–,–,O=C(O)c1cc(O)c2c(c1)C(=O)c1cccc(O)c1C2=O [RHEIN]
